Laboratory results reported in PubChem BioAssay.
A number with no mark means an inactive call. Results filed as inconclusive are left out. Calls of active or inactive are those of the source.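 The calls were made as follows, unless noted: active = inhibition over a set limit, the all-compound mean plus 3 SD, in both replicate runs; inconclusive = over that limit in just one replicate run; inactive = at or under that limit in both runs.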

Key:
[1] = OD615 S. cerevisiae growth inhibition, permissive medium, pilot counter-assay, permissive growth control for S. cerevisiae lifespan shortening project (AID 705;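 active = growth inhibition above 25% in both replicates, a cutoff set 3 SD above the mean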); settings: OD615, 24 h, at 10 µM, hits give high values
Procedure, shortened: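 Material: engineered DeaD yeast; Compound: one dose 10 µM, DMSO 0.25% final; Detection: absorbance (optical density) at 615 nm; Buffer or medium: permissive raffinose/galactose medium; Timing: 24 h exposure, 30 °C.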

[2] = Restrictive medium S. cerevisiae growth inhibition, OD615, pilot screen of yeast lifespan reduction project, restrictive growth control (AID 706;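 active = growth inhibition above a set limit, 3 SD over mean compound inhibition, in both replicates, cut at about 43% in these data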;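 also: modified DeaD lifespan yeast strain shifted to restrictive glucose medium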); settings: OD615, 48 h, at 10 µM, hits give high values
Procedure, shortened: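 Buffer or medium: restrictive glucose medium (CSMM-D); test system: modified S. cerevisiae; doses: single dose of 10 µM compound final, 0.25% DMSO; schedule: 48 h compound exposure at 30 °C; detection: absorbance (optical density) measured at 615 nm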

[3] = viability gain of MRP-1-high H69AR cells under doxorubicin, pilot screen, MRP-1 activator project, CellTiter-Glo, duplicate (AID 807;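 active = viability increase at or above a cutoff of the median across tested compounds plus 3 SD, cut at about 8.5% in these data, passing the limit was not always enough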;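 also: compound pretreatment 18-22 h then 72 h combined with doxorubicin; 0% = doxorubicin alone and 100% = vehicle without doxorubicin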); settings: H69AR viability with doxorubicin, CellTiter-Glo luminescence; at 10 µM; hits give high values
[4] = growth suppression of PTEN-deleted HCT116, pilot screen, cell-based, HCT116 clonal line, CellTiter-Glo (AID 824;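 active = viability at or below 27.92% in each of two runs, the all-compound median minus 4 SD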;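 also: 0% = 20 µM Hyamine control and 100% = vehicle cell control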); settings: 60 h, at 10 µM, hits give low values
[5] = inhibitors of the yeast RAM network, pilot screen, dse1pr::URA3 reporter, 5-FOA selection (AID 869);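 also: 0% = DMSO wells with no growth and 100% = 10 µM 1-NA-PP1 with full growth; RAM network block rescues cells from 5-FOA so hits raise OD615 growth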; settings: S. cerevisiae dse1pr::URA3 5-FOA growth, OD615, 2 d; at 10 µM; hits give high values; strain carries analog-sensitive mutant Cbk1 kinase
[6] = RAM signaling pathway blockade in yeast – S. cerevisiae, Pdr1DBD-CYC8 efflux-inhibited sensitized strain, primary screen (AID 1298;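 active = RAM network inhibition above 8.4% in each of two replicates, 3 SD over the compound average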;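 also: 0% = DMSO untreated cells without growth and 100% = 10 µM 1-NA-PP1 full growth; higher means more yeast growth rescued from 5-FOA killing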); settings: S. cerevisiae cbk1-as DSE1-URA3 strain, 5-FOA growth OD615, 2 d; at 50 µM; hits give high values

Row | SMILES | growth inhibition [1] [%] | growth inhibition [2] [%] | viability increase [3] [%] | viability [4] | inhibition [5] [%] | RAM network inhibition [6] [%]
1 | Cc1noc(C)c1CSc1nnc(-c2cc(Cl)ccc2Cl)n1N | 8.57 | 8.54 | -2.82 | 95% | 1.9 | 2.06
2 | CCOC(=O)N1CCN(C(=O)C(CC(C)C)NC(=O)C2CCCCC2)CC1 (stereo not drawn) | -11.7 | -4.5 | -2.13 | 101% | 0.455 | 1.59
3 | CCN1C(=S)SC(=O)C1=C1C=C(C)N(CCO)C(C)=C1 | 1.7 | 23.4 | -2.35 | 95.3% | 1.45 | 0.11
4 | CC(C)c1cc(=O)oc2c3c4c(cc12)CCCN4CCC3 | 0.175 | 9.32 | -4.62 | 57.8% | 1.84 | 3.62
5 | CCOC(=O)N1CCN(C(=O)CS(=O)(=O)c2cn(Cc3ccccc3C)c3ccccc23)CC1 | -9.04 | -6 | -2.26 | 94% | 2.09 | 8.81
6 | COCCNS(=O)(=O)c1ccc2c(c1)C(=O)c1cc(S(=O)(=O)NCCOC)ccc1-2 | -1.33 | 0.015 | -0.81 | 96.4% | 2.15 | 3.45
7 | O=C(C1CC1)N1CCc2cc(Br)cc(S(=O)(=O)N3CCCCCC3)c21 | -4 | -6.99 | -3.17 | 82.1% | 1.66 | 5.99
8 | O=C(CCCOc1ccccc1)N1CCCc2ccccc21 | -0.835 | -2.99 | -2.01 | 92.2% | 0.825 | 2.37
9 | CCOc1ccccc1N(CC(=O)Nc1ccc2c(c1)OCO2)S(C)(=O)=O | -8.59 | -22.3 | -0.96 | 100% | 1.7 | -0.87
10 | O=C(c1ccco1)c1n[nH]nc1-c1ccccc1 | -19.6 | -5.81 | -3.17 | 102% | 1.16 | 1.94
11 | COc1ccc(C2C(C(=O)N3CCN(c4ccccc4F)CC3)c3ccccc3C(=O)N2C)cc1 (stereo not drawn) | -12.2 | -6.36 | -5.64 | 74.3% | 1.3 | 4.16
12 | COc1ccccc1-n1c(SCC(=O)Nc2nnc(C)s2)nc2c(c1=O)SCC2 | -5.29 | 3.71 | -3.7 | 80.6% | 0.81 | 3.59
13 | CCNc1nc(NCC)nc(OCCNS(=O)(=O)c2cc(C)ccc2C)n1 | 7.46 | 6.54 | -2.5 | 95.3% | 0.235 | 1.53
14 | COCCNC(=O)c1ccc2c(=O)n(CCOC)c(=O)[nH]c2c1 | -8.7 | -15.7 | -3.33 | 91.3% | 0.805 | 0.78
15 | CCOC(=O)N1CCN(C(=O)CN(c2cccc(C(F)(F)F)c2)S(C)(=O)=O)CC1 | -9.57 | -1.87 | -4.09 | 88.9% | 0.905 | 4.83
16 | CN1CCN(C(=O)c2c(NC(=O)c3ccco3)sc3c2CCC(C(C)(C)C)C3)CC1 (stereo not drawn) | -11.3 | 1.13 | -2.04 | 79.9% | -0.17 | 0.15
17 | Cc1oc(-c2ccc(Cl)cc2)nc1CN1CCC(C(=O)N2CCc3ccccc3C2)CC1 | -4.91 | -16.6 | -8.22 | 11.8% (active) | 0.05 | 8.38
18 | CCS(=O)(=O)C(=C(Nc1ccc(OC)cc1)Nc1ccc(OC)cc1)S(=O)(=O)CC | -3.28 | 4.84 | -0.19 | 95.3% | 0.04 | 7.21
19 | CCCCn1c(=NC(=O)c2ccco2)c(C(=O)OCC)cc2c(=O)n3ccccc3nc21 | 1.16 | 6.8 | -6.94 | 20.3% (active) | 0.795 | 1.9

Row | SMILES | growth inhibition [1] [%] | growth inhibition [2] [%] | viability increase [3] [%] | viability [4] | inhibition [5] [%] | RAM network inhibition [6] [%]
20 | COC(=O)CCc1nc2ccccc2[nH]c1=O | -6.03 | -5.04 | -0.31 | 100% | 1.4 | 2.15
21 | COc1ccc(OC)c(S(=O)(=O)N2CCCCC2C(=O)N2CCN(c3ccccn3)CC2)c1 (stereo not drawn) | 1.82 | -0.22 | -4.71 | 91.8% | 1.77 | 7.83
22 | COc1ccc(C)cc1NC(=O)CN(c1ccccc1)S(C)(=O)=O | -7.61 | -4.67 | -1.58 | 96% | 0.74 | 5.82
23 | C#CCN1C(=O)C(O)(CC(=O)c2ccc3c(c2)OCCO3)c2ccccc21 (stereo not drawn) | -19 | -18.4 | -2.81 | 49.2% | 0.74 | 6.75
24 | O=C(NCc1cccnc1)NC1(C(F)(F)F)Oc2ccccc2O1 | 4.4 | 5.9 | -5.46 | 67.2% | 0.81 | 3.16
25 | CCOC(=O)N1CCN(C(=O)CN(C2CCCCC2)S(=O)(=O)c2ccc(C)cc2)CC1 | -13.9 | -3.6 | -4.47 | 97.3% | 1.92 | -1.07
26 | CCOC(=O)C1CCN(C(=O)c2oc3ccc(S(=O)(=O)N4CC(C)CC(C)C4)cc3c2C)CC1 (stereo not drawn) | 1.57 | -4.64 | -6.15 | 52.7% | -1.02 | 5.32
27 | CC(=O)c1c(C(C)=O)c(C)n(-c2nc(-c3ccccc3)c(C)s2)c1C | 0.235 | -11 | -2.37 | 91.4% | 1.21 | 4.01
28 | CC(NC(=O)c1ccccc1O)c1ccccc1 (stereo not drawn) | 0.015 | -2.42 | 0.41 | 94.1% | 0.1 | 0
29 | COc1cc(C)c(C(C)C)cc1S(=O)(=O)n1cnc(C)c1 | 0.115 | 6.4 | -3.58 | 37.8% | 0.425 | 4.02
30 | COc1cc(C(=O)N2CCN(c3cccc(C)c3C)CC2)cc(OC)c1OC | 0.72 | 9.77 | -5.32 | 20.1% (active) | -0.125 | 10.1
31 | O/N=C1/C2C3CC4C5C3C1C5C1(OCCO1)C42 (stereo not drawn) | -8.1 | -16.9 | -1.45 | 99% | 1.39 | 3.89
32 | COc1ccc(S(=O)(=O)N(CCc2ccccc2)CC(=O)N2CCOCC2)cc1 | -7.4 | -6.06 | -4.39 | 96.6% | 0.965 | -0.36
33 | COc1ccc(C2=[N+]([O-])C(C)(C)N(O)C2(C)C)cc1 | -8.58 | 12.9 | -1.34 | 100% | 1.38 | 0.67
34 | CCN(CC)c1ccc(CNC23CN4CN(CN(C4)C2)C3)cc1 | -8.69 | 2.79 | -2.2 | 94.1% | 1.72 | 2.4
35 | Cc1ccc(S(=O)(=O)c2cccc(S(=O)(=O)N3CCCC3)c2)cc1S(=O)(=O)N1CCCC1 | -2.43 | -5.35 | -3.64 | 44.4% | 1.4 | 2.38
36 | CCCOC(=O)c1ccc(OCC(O)Cn2c(C)nc3ccccc32)cc1 (stereo not drawn) | -11.1 | -3.87 | -1.73 | 57.2% | 0.99 | 6.95
37 | Nc1ccc(O)c(-c2nc3ccccc3s2)c1 | 2.32 | 5.73 | -7.28 | 32.6% | 2.77 | 1.92
38 | COc1ccc(S(=O)(=O)Nc2ccc(S(=O)(=O)N3CCOCC3)cc2)cc1 | -3.87 | -1.83 | -1.49 | 101% | 1.18 | 2.87
